Measured values from different studies.
Compare with care: the assays were run in different laboratories.
EGFR L858R/T790M: Epidermal growth factor receptor (EGFR, Homo sapiens, UniProt P00533, L858R/T790M)
EGFR del752-759: Epidermal growth factor receptor (EGFR, Homo sapiens, UniProt P00533, del752-759)
EGFR A750P/del747-749: Epidermal growth factor receptor (EGFR, Homo sapiens, UniProt P00533, A750P/del747-749)
EGFR del746-750: Epidermal growth factor receptor (EGFR, Homo sapiens, UniProt P00533, del746-750)
EGFR: Epidermal growth factor receptor (EGFR, Homo sapiens, UniProt P00533)
EGFR T790M: Epidermal growth factor receptor (EGFR, Homo sapiens, UniProt P00533, T790M)
EGFR G719S: Epidermal growth factor receptor (EGFR, Homo sapiens, UniProt P00533, G719S)
EGFR del747-752/P753S: Epidermal growth factor receptor (EGFR, Homo sapiens, UniProt P00533, del747-752/P753S)
EGFR L861Q: Epidermal growth factor receptor (EGFR, Homo sapiens, UniProt P00533, L861Q)

CN(c1nccc(-c2cnn3ncccc23)n1)C1CC1 — remaining binding (EGFR L858R/T790M; binding; 1 µM): 100%
O=C(c1ccc(Nc2ncc(Cl)c(-c3ccc(Cl)s3)n2)cc1)N1CCC(N2CCCC2)CC1 — remaining binding (EGFR del752-759; binding, competition with immobilised ligand; 1 µM): 96%
CO[C@@H](C)c1c(Nc2ccc([C@H](N(C)C(=O)C3CCS(=O)(=O)CC3)C(F)(F)F)cc2)cnc2cc(Cl)nn12 — remaining binding (EGFR A750P/del747-749; cell-free assay, competition with immobilised ligand; 1 µM): 99%
CC1CCCN1c1nccc(-c2cnn3ncccc23)n1 (stereo not shown) — remaining binding (EGFR del746-750; binding; 1 µM): 75%
COc1cnc(Nc2cccc(S(N)(=O)=O)c2)nc1N1CCN(c2ccccc2)CC1 — remaining binding (EGFR del752-759; binding, competition with immobilised ligand; 1 µM): 94%
CCN(CC)Cc1cc(Nc2ccnc3cc(Cl)ccc23)ccc1O — remaining binding (EGFR; cell-free assay, competition with immobilised ligand; 0.1 µM): 100%
CN(C)c1nccc(-c2cnc3ncccn23)n1 — remaining binding (EGFR del752-759; binding; 1 µM): 100%
O=C(Nc1ccc(Oc2ccc(F)cc2)cc1)N1CCc2ncccc2[C@H]1c1ccc(F)cc1 — remaining binding (EGFR T790M; cell-free assay, competition with immobilised ligand; 1 µM): 87%
CNC(=O)[C@@H]1CC[C@@H](n2c(-c3ccc4cnccc4c3)nc3ccc(C(=O)NCc4cccc(C(N)=O)c4)cc32)C1 — remaining binding (EGFR G719S; binding, competition with immobilised ligand; 1 µM): 100%
Cc1cnn2ncc(-c3ccnc(N(C)C)n3)c2c1 — remaining binding (Epidermal growth factor receptor (EGFR, Homo sapiens, UniProt P00533, G719C); binding; 1 µM): 100%
O=C(Nc1c[nH]nc1C(=O)NC1CCNCC1)c1cc(F)cc(F)c1 — remaining binding (EGFR del752-759; binding, competition with immobilised ligand; 1 µM): 100%
O=C(NCCCN1CCOCC1)c1ccc(Nc2nccc(-c3cc4ccccc4s3)n2)cc1 — remaining binding (EGFR del747-752/P753S; binding, competition with immobilised ligand; 1 µM): 92%
N[C@H]1CCN(c2nccc(-c3cnn4ncccc34)n2)C1 — remaining binding (Epidermal growth factor receptor (EGFR, Homo sapiens, UniProt P00533, L858R); binding; 1 µM): 100%
CN(C)C(=O)Cn1cc(-c2nc(C3(c4ccc(-c5cnc(N)nc5)cc4)CC3)no2)cn1 — remaining binding (EGFR L861Q; cell-free assay, competition with immobilised ligand; 1 µM): 100%
O=C(c1ccc(Nc2ncc(Cl)c(-c3cc4ccccc4s3)n2)cc1)N1CCC(N2CCCC2)CC1 — remaining binding (EGFR G719S; binding, competition with immobilised ligand; 1 µM): 98%
CCCOc1ccc([C@@H]2[C@@H](C(=O)O)[C@H](c3ccc4c(c3)OCO4)CN2CC(=O)Nc2c(CC)cccc2CC)cc1 — remaining binding (EGFR L861Q; cell-free assay, competition with immobilised ligand; 1 µM): 100%
Nc1ncc2c(n1)-c1c([nH]c3ccc(C#CC4CC4)cc13)CCCC2 — remaining binding (EGFR del747-752/P753S; binding, competition with immobilised ligand; 1 µM): 56%
CCN1CCN(Cc2ccc(C(=O)Nc3ccc(C)c(Oc4ccc5c(c4)CC(=O)N5)c3)cc2C(F)(F)F)CC1 — remaining binding (EGFR del752-759; binding, competition with immobilised ligand; 1 µM): 100%
COc1cnc(Nc2cccc(S(N)(=O)=O)c2)nc1N1CCN(c2ccccc2)C(=O)C1 — remaining binding (EGFR L858R/T790M; binding, competition with immobilised ligand; 1 µM): 72%
CN(C)c1ncnc(-c2ccc3nc(Nc4cc(CN5CCN(C(=O)CC(F)(F)F)CC5)ccn4)[nH]c3c2)c1Cl — remaining binding (EGFR L858R/T790M; cell-free assay, competition with immobilised ligand; 1 µM): 82%
c1cncc(-c2cccc(Nc3nccc(NC4CCCCC4)n3)c2)c1 — remaining binding (EGFR del746-750; binding, competition with immobilised ligand; 10 µM): 38%
C[C@@H]1CN(c2ccc3ncc(-c4ccc5[nH]nc(C6CC6)c5c4)n3n2)C[C@H](C)O1 — remaining binding (EGFR; binding, competition with immobilised ligand; 0.5 µM): 31%
CCOC(=O)c1cc2cc(-c3cc(C(=O)NCc4ccc(C(=O)O)cc4)nn3C)ccc2[nH]1 — remaining binding (EGFR T790M; cell-free assay, competition with immobilised ligand; 0.1 µM): 89%
CN1CCN(c2ccc(Nc3nccc(-c4ccccc4)n3)cc2C(F)(F)F)CC1 — remaining binding (EGFR G719S; binding; 10 µM): 98%
CN([C@@H]1CCc2c(CC(=O)O)c3ccccc3n2C1)S(=O)(=O)c1ccc(F)cc1 — remaining binding (EGFR A750P/del747-749; cell-free assay, competition with immobilised ligand; 1 µM): 100%
C[C@H]1CCN(c2nccc(-c3cnn4ncccc34)n2)C1 — remaining binding (EGFR del746-750; binding; 1 µM): 71%
O=C(NCCCN1CCOCC1)c1ccc(Nc2ncc(Cl)c(-c3ccc(Cl)s3)n2)cc1 — remaining binding (EGFR T790M; binding, competition with immobilised ligand; 1 µM): 83%
CN(C)c1nccc(-c2cnn3ncccc23)n1 — remaining binding (EGFR L858R/T790M; binding; 1 µM): 100%
Cc1cnc(Nc2ccc(C(=O)N3CCC(N4CCCC4)CC3)cc2)nc1-c1cc2ccccc2s1 — remaining binding (EGFR T790M; binding, competition with immobilised ligand; 1 µM): 56%
O=C(NCC1CCOCC1)c1n[nH]cc1NC(=O)c1c(F)cccc1F — remaining binding (EGFR G719S; binding, competition with immobilised ligand; 1 µM): 100%
O=C(c1ccc(Nc2nccc(-c3cc4ccccc4s3)n2)cc1)N1CCC(N2CCCC2)CC1 — remaining binding (EGFR L861Q; binding, competition with immobilised ligand; 1 µM): 89%
COc1ncc2cc3ccccc3nc2c1C#N — remaining binding (EGFR del746-750; cell-free assay, competition with immobilised ligand; 5 µM): 87%
Cc1c(NC(=O)c2cc(C(N)=O)nc3cc(F)ccc23)c(C(F)(F)F)nn1Cc1ccc(C(C)(C)C)cc1 — remaining binding (EGFR A750P/del747-749; cell-free assay, competition with immobilised ligand; 1 µM): 100%
CN1CCN(c2ccc(Nc3nccc(-c4cccc([N+](=O)[O-])c4)n3)cc2C(F)(F)F)CC1 — remaining binding (EGFR L861Q; binding; 10 µM): 96%
